Assay results published in ChEMBL document CHEMBL1145019, “The power of visual imagery in drug design. Isopavines as a new class of morphinomimetics and their human opioid receptor binding activity” (J Med Chem, 2003).
Calls of active or inactive are those of the source. The rule behind the calls is not given here.

Experiments:
[1] = target: Delta-type opioid receptor (Homo sapiens, UniProt P41143); assay: In vitro binding affinity against cloned human Opioid receptor delta 1 expressed in HEK 293S cells; format: cell-based, HEK293
How it was run: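 Compounds tested at 5 or 10 concentrations in duplicate, in 50 mM Tris, 3 mM MgCl2, 1 mg/mL BSA, pH 7.4. Bound radioactivity measured at equilibrium by filtration. Nonspecific binding defined with 10 µM naloxone. IC50 from a two-parameter logistic fit.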

Mu-type opioid receptor [2] = target: T1, Mu-type opioid receptor (Homo sapiens, UniProt P35372); assay: biochemical; format: cell-based, HEK293
[3] = target: Kappa-type opioid receptor (Homo sapiens, UniProt P41145); assay: biochemical; format: cell-based, HEK293
[4] = Selectivity of mu IC50 to that of delta IC50 was calculated; NA means Insufficient binding potency
How it was run: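 Ratio = delta IC50 / mu IC50, from radioligand displacement on HEK-293S P2 membranes expressing human receptors. […] Tris 50 mM, MgCl2 3 mM, BSA 1 mg/mL, pH 7.4. Filtration at equilibrium; 10 µM naloxone defined nonspecific binding. IC50 from logistic fits.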

Mu-type opioid receptor [5] = target: T1, Mu-type opioid receptor; assay: Tested for effective concentration against cloned human Opioid receptor mu 1
How it was run: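 GTP[γ]35S binding using HEK-293S membranes expressing hμ (0.2 pmol/mg protein). Filtration after 1 h. Stimulated binding defined with 30 µM DAMGO. EC50 from a three-parameter logistic fit.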

T1 sequence (P35372 whole entry): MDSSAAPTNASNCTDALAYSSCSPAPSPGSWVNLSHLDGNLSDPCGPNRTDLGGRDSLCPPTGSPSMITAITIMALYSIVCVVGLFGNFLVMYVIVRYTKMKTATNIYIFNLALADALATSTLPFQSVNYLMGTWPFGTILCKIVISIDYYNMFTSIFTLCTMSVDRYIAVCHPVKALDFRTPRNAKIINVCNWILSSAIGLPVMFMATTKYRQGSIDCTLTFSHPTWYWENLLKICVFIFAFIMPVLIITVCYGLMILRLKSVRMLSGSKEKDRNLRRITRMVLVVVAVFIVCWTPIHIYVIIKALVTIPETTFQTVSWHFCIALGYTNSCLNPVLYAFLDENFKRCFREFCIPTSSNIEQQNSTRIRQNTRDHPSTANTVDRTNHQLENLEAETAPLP
Sequence of Delta-type opioid receptor (P41143 whole entry): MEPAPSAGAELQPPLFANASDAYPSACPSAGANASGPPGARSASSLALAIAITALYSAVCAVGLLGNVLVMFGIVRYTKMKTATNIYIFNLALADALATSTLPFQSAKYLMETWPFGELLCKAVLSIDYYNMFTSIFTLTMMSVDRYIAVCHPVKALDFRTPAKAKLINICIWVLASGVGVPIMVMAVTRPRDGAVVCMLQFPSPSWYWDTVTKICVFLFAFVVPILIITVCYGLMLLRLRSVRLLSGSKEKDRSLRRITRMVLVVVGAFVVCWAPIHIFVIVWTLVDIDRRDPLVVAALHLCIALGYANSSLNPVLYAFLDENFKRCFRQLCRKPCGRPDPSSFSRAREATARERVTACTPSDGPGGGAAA
Sequence of Kappa-type opioid receptor (P41145 whole entry): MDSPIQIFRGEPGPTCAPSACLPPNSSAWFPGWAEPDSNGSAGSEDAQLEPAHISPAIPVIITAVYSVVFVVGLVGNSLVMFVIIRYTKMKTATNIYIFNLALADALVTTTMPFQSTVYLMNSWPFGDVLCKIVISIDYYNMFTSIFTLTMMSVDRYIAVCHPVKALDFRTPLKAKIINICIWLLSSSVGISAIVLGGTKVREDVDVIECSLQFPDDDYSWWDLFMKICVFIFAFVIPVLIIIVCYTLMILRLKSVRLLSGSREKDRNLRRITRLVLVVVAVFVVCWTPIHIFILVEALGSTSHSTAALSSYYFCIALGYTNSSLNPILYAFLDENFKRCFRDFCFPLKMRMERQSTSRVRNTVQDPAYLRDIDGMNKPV

`C[C@@H]1[C@H]2c3cc(NCc4ccccc4)ccc3C[C@@H](c3ccc(NCc4ccccc4)cc32)N1CC1CC1` showed an IC50 [1] of 49 nM, an IC50 (Mu-type opioid receptor [2]) of 7 nM and an IC50 [3] of 31 nM.
For `C=CCN1[C@H](C)[C@H]2c3ccccc3C[C@H]1c1ccccc12`, the IC50 [1] was over 9700 nM, the IC50 (Mu-type opioid receptor [2]) was 2000 nM and the IC50 [3] was over 4000 nM.
`C[C@H]1[C@H]2c3ccccc3C[C@H](c3ccccc32)N1C` gave an IC50 [1] of over 10000 nM, an IC50 (Mu-type opioid receptor [2]) of 611 nM and an IC50 [3] of over 10000 nM.
With `C[C@H]1N[C@@H]2Cc3ccccc3[C@H]1c1ccccc12` the IC50 [1] was over 10000 nM, the IC50 (Mu-type opioid receptor [2]) was 650 nM and the IC50 [3] was over 10000 nM.
Compound `CC(C)C[C@H]1[C@H]2c3ccccc3C[C@H](c3ccccc32)N1C` has an IC50 [1] of over 8700 nM, an IC50 (Mu-type opioid receptor [2]) of 1010 nM and an IC50 [3] of 2970 nM.
`Oc1ccc2c(c1)[C@H]1c3cc(O)ccc3[C@H](C2)N2CCC[C@@H]12` showed an IC50 [1] of 3800 nM, an IC50 (Mu-type opioid receptor [2]) of 130 nM and an IC50 [3] of 7200 nM.
`C[C@@H]1[C@H]2c3ccccc3C[C@@H](c3ccccc32)N1CC1CC1` showed an IC50 [1] of over 10000 nM, an IC50 (Mu-type opioid receptor [2]) of 1080 nM and an IC50 [3] of over 10000 nM.
Work on `COc1ccc2c(c1)[C@H]1c3cc(OC)ccc3[C@H](C2)N2CCC[C@@H]12` yielded an IC50 [1] of 4040 nM, an IC50 (Mu-type opioid receptor [2]) of 160 nM and an IC50 [3] of over 10000 nM.
In the case of `CC(=O)Oc1ccc2c(c1)[C@H]1c3cc(OC(C)=O)ccc3[C@H](C2)N(CC2CC2)[C@@H]1C`, the IC50 [1] is reported as 3300 nM, the IC50 (Mu-type opioid receptor [2]) is reported as 44 nM and the IC50 [3] is reported as 2020 nM.
In the case of `COc1cc2c(cc1OC)[C@H]1c3cc(OC)c(OC)cc3[C@H](C2)N(C)[C@@H]1C`, the IC50 [1] is reported as over 10000 nM, the NA [4] is reported as “inactive” and the IC50 (Mu-type opioid receptor [2]) is reported as over 10000 nM. The IC50 [3] was over 10000 nM.
With `Fc1ccc2c(c1)[C@H]1c3cc(F)ccc3[C@H](C2)N2CCC[C@@H]12` the IC50 [1] was over 10000 nM, the IC50 (Mu-type opioid receptor [2]) was 103 nM and the IC50 [3] was over 6400 nM.
`C[C@@H]1[C@H]2c3cc(O)ccc3C[C@@H](c3ccc(O)cc32)N1C` gave an IC50 [1] of 1300 nM, an IC50 (Mu-type opioid receptor [2]) of 16 nM and an IC50 [3] of 961 nM.
`CN1CC[C@]23CCCC[C@H]2[C@H]1Cc1ccc(O)cc13` [LEVORPHANOL] gave an IC50 [1] of 5.1 nM and an IC50 [3] of 4 nM.
`CN1[C@@H]2Cc3ccccc3[C@@H](c3ccccc32)[C@@H]1CCCO` gave an IC50 [1] of over 10000 nM, an IC50 (Mu-type opioid receptor [2]) of 1150 nM and an IC50 [3] of over 10000 nM.
With `C[C@@H]1[C@H]2c3ccccc3C[C@@H](c3ccccc32)N1C` the IC50 [1] was over 10000 nM, the IC50 (Mu-type opioid receptor [2]) was 230 nM and the IC50 [3] was over 75000 nM.
In the case of `COc1cc2c(cc1OC)[C@H]1c3cc(OC)c(OC)cc3[C@H](C2)N(CC2CC2)[C@@H]1C`, the IC50 [1] is reported as over 10000 nM, the NA [4] is reported as “inactive” and the IC50 (Mu-type opioid receptor [2]) is reported as over 10000 nM. It also gave an IC50 [3] of over 10000 nM.
With `C[C@@H]1[C@H]2c3cc(Nc4ccccc4)ccc3C[C@@H](c3ccc(Nc4ccccc4)cc32)N1CC1CC1` the IC50 [1] was 890 nM, the IC50 (Mu-type opioid receptor [2]) was 82 nM and the IC50 [3] was 1200 nM.
Compound `C[C@@H]1[C@H]2c3cc(Br)ccc3C[C@@H](c3ccc(Br)cc32)N1CC1CC1` has an IC50 [1] of over 10000 nM, an IC50 (Mu-type opioid receptor [2]) of 2050 nM and an IC50 [3] of over 4900 nM.
For `CC(=O)Oc1ccc2c(c1)[C@H]1c3cc(OC(C)=O)ccc3[C@H](C2)N(C)[C@@H]1C`, the IC50 [1] was over 4700 nM, the IC50 (Mu-type opioid receptor [2]) was 200 nM and the IC50 [3] was over 9500 nM.
In the case of `C[C@@H]1[C@H]2c3cc(N4CCOCC4)ccc3C[C@@H](c3ccc(N4CCOCC4)cc32)N1C`, the IC50 [1] is reported as 7500 nM, the IC50 (Mu-type opioid receptor [2]) is reported as 690 nM and the IC50 [3] is reported as over 10000 nM.
Work on `c1ccc2c(c1)C[C@H]1c3ccccc3[C@H]2[C@@H]2CCCN12` yielded an IC50 [1] of over 7800 nM, an IC50 (Mu-type opioid receptor [2]) of 59 nM and an IC50 [3] of 6100 nM.
For `COc1ccc2c(c1)[C@H]1c3cc(OC)ccc3[C@H](C2)N(CC2CC2)[C@@H]1C`, the IC50 [1] was 6630 nM, the IC50 (Mu-type opioid receptor [2]) was 1030 nM and the IC50 [3] was 5330 nM.
With `CC(=O)Oc1ccc2c(c1)[C@H]1c3cc(OC(C)=O)ccc3[C@H](C2)N2CCC[C@@H]12` the IC50 [1] was 2900 nM, the IC50 (Mu-type opioid receptor [2]) was 220 nM and the IC50 [3] was over 6000 nM.
Work on `C[C@@H]1[C@H]2c3cc(NCc4ccccc4)ccc3C[C@@H](c3ccc(NCc4ccccc4)cc32)N1C` yielded an IC50 [1] of 120 nM, an EC50 (Mu-type opioid receptor [5]) of 4300 nM and an IC50 (Mu-type opioid receptor [2]) of 8 nM. For the same compound, the IC50 [3] was 640 nM.
For `C[C@@H]1[C@H]2c3cc(N4CCN(C)CC4)ccc3C[C@@H](c3ccc(N4CCN(C)CC4)cc32)N1C`, the IC50 [1] was 2500 nM, the IC50 (Mu-type opioid receptor [2]) was 53 nM and the IC50 [3] was 3200 nM.
With `Brc1ccc2c(c1)[C@H]1c3cc(Br)ccc3[C@H](C2)N2CCC[C@@H]12` the IC50 [1] was 5020 nM, the IC50 (Mu-type opioid receptor [2]) was 500 nM and the IC50 [3] was 7400 nM.
For `c1ccc2c(c1)C[C@@H]1c3ccccc3[C@H]2[C@@H]2CCCCN12`, the IC50 [1] was over 10000 nM, the IC50 (Mu-type opioid receptor [2]) was 390 nM and the IC50 [3] was 7400 nM.
Work on `C[C@@H]1[C@H]2c3ccccc3C[C@@H](c3ccccc32)N1Cc1ccccc1` yielded an IC50 [1] of over 8800 nM, an IC50 (Mu-type opioid receptor [2]) of over 10000 nM and an IC50 [3] of over 5800 nM.
For `C[C@@H]1[C@H]2c3cc(N4CCN(C)CC4)ccc3C[C@@H](c3ccc(N4CCN(C)CC4)cc32)N1CC1CC1`, the IC50 [1] was 2040 nM, the IC50 (Mu-type opioid receptor [2]) was 690 nM and the IC50 [3] was 1600 nM.
`Brc1ccc(CNc2ccc3c(c2)[C@H]2c4cc(NCc5ccc(Br)cc5)ccc4[C@H](C3)N3CCC[C@@H]23)cc1` showed an IC50 [1] of 5300 nM, an IC50 (Mu-type opioid receptor [2]) of 120 nM and an IC50 [3] of 7000 nM.
Work on `C[C@@H]1[C@H]2c3cc(O)ccc3C[C@@H](c3ccc(O)cc32)N1CC1CC1` yielded an IC50 [1] of 460 nM, an IC50 (Mu-type opioid receptor [2]) of 6.4 nM and an IC50 [3] of 204 nM.
In the case of `CN1[C@@H]2Cc3ccccc3[C@@H](c3ccccc32)[C@@H]1Cc1ccccc1`, the IC50 [1] is reported as 3440 nM, the IC50 (Mu-type opioid receptor [2]) is reported as 1050 nM and the IC50 [3] is reported as 1710 nM.
With `C[C@@H]1[C@H]2c3cc(Br)ccc3C[C@@H](c3ccc(Br)cc32)N1C` the IC50 [1] was 8840 nM, the IC50 (Mu-type opioid receptor [2]) was 360 nM and the IC50 [3] was 6920 nM.
Compound `CC(=O)N1[C@H](C)[C@H]2c3ccccc3C[C@H]1c1ccccc12` has an IC50 [1] of over 10000 nM, an IC50 (Mu-type opioid receptor [2]) of over 9500 nM and an IC50 [3] of over 10000 nM.
For `C[C@@H]1[C@H]2c3cc(Nc4ccccc4)ccc3C[C@@H](c3ccc(Nc4ccccc4)cc32)N1C`, the IC50 [1] was 530 nM, the IC50 (Mu-type opioid receptor [2]) was 56 nM and the IC50 [3] was 3600 nM.
With `COc1cc2c(cc1OC)[C@@H]1c3cc(OC)c(OC)cc3[C@@H](C2)N(C)[C@H]1C` the IC50 [1] was over 5700 nM, the NA [4] was “inactive” and the IC50 [3] was over 10000 nM.
In the case of `COc1ccc2c(c1)[C@H]1c3cc(OC)ccc3[C@H](C2)N(C)[C@@H]1C`, the IC50 [1] is reported as over 10000 nM, the NA [4] is reported as “inactive” and the IC50 (Mu-type opioid receptor [2]) is reported as 420 nM. For the same compound, the IC50 [3] was over 10000 nM.
Compound `CC(C)[C@H]1[C@H]2c3ccccc3C[C@H](c3ccccc32)N1C` has an IC50 [1] of over 10000 nM, an IC50 (Mu-type opioid receptor [2]) of 695 nM and an IC50 [3] of 3410 nM.
